pIC50: −log10 of the molar value.
Assays:
HL-60 = test: Percent apoptotic activity of compound in human acute myelocytic leukemia HL-60 cells at 10 uM for 16 h; type: functional
In short: (§1)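 Seeded at 3 × 10⁵ cells/mL and given compound at 10 µM final from ethanol stock (vehicle 1% ethanol) for 16 h. Cytospin, RapiDiff staining, then ~300 cells counted by light microscopy (shrinkage, blebbing, nuclear condensation/fragmentation) for percent apoptosis.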

K562 = test: Percent apoptotic activity of compound in chronic myelogenous leukemia K562 cells at 10 uM for 16 h; type: functional, Homo sapiens; in short: as §1
M109 = test: In vitro cytotoxic activity of compound against (M109) mouse lung carcinoma cells by sulforhodamine B (SRB) assay; type: functional, cell-based
Mus musculus [1] = test: Effect (30 mg/kg; i.p.) on body weight of BALB/c mice according to the qdx8 schedule; initial weight=21.02 grams; type: functional
In short: (§2)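 Male Balb/c mice (5-6 weeks old, about 20 g), five per group, dosed ip once daily for 8 consecutive days at 30 mg/kg. Vehicle: Cremophor EL 1:1 with ethanol, then diluted 1:4 in PBS, 10 mL/kg. Vehicle-only control group. Body weight recorded. 24 h after the last dose, retro-orbital blood was taken under CO2 into heparin. RBC, WBC and PLT counted on a cell analyzer. ANOVA and Student's t test.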

LoVo = test: In vitro cytotoxic activity of compound against (LoVo) human colon adenocarcinoma cells by sulforhodamine B (SRB) assay; type: functional, cell-based
In short: (§3)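 Seeded at 1 × 10⁴ cells/well and grown 24 h at 37 °C; LoVo in Ham's F12, MesSa in McCoy's 5A, with 10% heat-inactivated FCS. Exposed 24 h to 10 decreasing concentrations (200–0.5 µM; dissolved in 10% DMSO in water; at least eight replicates each). Washed, 48 h recovery, TCA fixation, sulforhodamine B staining, OD 540 nm. IC50 (± SD) by sigmoidal curve fitting.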

NCI-H460 = test: In vitro cytotoxic activity of compound against human lung carcinoma (NCI-H460) cell lines by sulforhodamine B (SRB) assay; type: functional, cell-based
In short: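 NCI-H460 seeded at 3 × 10³ cells/well, 24 h at 37 °C, then 24 h drug exposure at 10 decreasing concentrations (200–0.5 µM; drug in 10% DMSO in water; at least eight replicates each). PBS washes, 48 h recovery, TCA fixation, sulforhodamine B staining, bound dye read at 540 nm. IC50 (± SD) from sigmoidal curve fitting.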

HT-29 = test: In vitro cytotoxic activity of compound against human colon adenocarcinoma (HT-29) cell line by sulforhodamine B (SRB) assay; type: functional, cell-based
[2] = In vitro cytotoxic activity of compound against (MesSa) human uterine sarcoma cells by sulforhodamine B (SRB) assay; type: functional, cell-based; in short: as §3
Mus musculus [3] = test: Effect (30 mg/kg; i.p.) on hematology parameter of BALB/c mice as per the qdx8 schedule; type: functional; in short: as §2

SMILES | Apoptotic Activity (HL-60) [%] | Apoptotic Activity (K562) [%] | further results
CCCCCC(=O)OC1=C(c2cccc3ccccc23)Oc2ccccc2[N+]2=C1CC=C2 | 0 | 0 | 
CCN(CC)C(=O)OC1=C(c2cccc3ccccc23)Sc2ccccc2[N+]2=C1CC=C2 | 12 | 7 | 
COc1ccc(C2=C(OC(=O)c3ccncc3)C3=[N+](C=CC3)c3ccccc3S2)cc1 | 31 | 32 | 
CCOC(=O)c1ccc2c(c1)OC(c1cccc3ccccc13)=C(OC(=O)N(C)C)C1=[N+]2C=CC1 | 49 | 50 | 
CC(=O)OC1=C(c2cccc3ccccc23)Oc2ccccc2[N+]2=C1CC=C2 | 42 | 43 | 
CN(C)C(=O)OC1=C(c2cccc3ccccc23)Oc2cc(C(=O)O)ccc2-n2cccc21 | 0 | 0 | 
CCCCC(=O)OC1=C(c2cccc3ccccc23)Oc2ccccc2[N+]2=C1CC=C2 | 0 | 0 | 
CN(C)C(=O)OC1=C(c2ccc3ccccc3c2)Oc2ccccc2[N+]2=C1CC=C2 | 0 | 0 | 
COc1ccc(C2=C(OC(=O)N(C)C)C3=[N+](C=CC3)c3ccccc3S2)cc1 | <10 | <10 | 
CN(C)C(=O)OC1=C(c2cccc3ccccc23)Sc2ccccc2[N+]2=C1CC=C2 | 40 | 39 | 
CC(=O)OC1=C(c2cccc3ccccc23)Sc2ccccc2[N+]2=C1CC=C2 | 39 | 41 | 
O=C(OC1=C(c2cccc3ccccc23)Sc2ccccc2[N+]2=C1CC=C2)c1ccncc1 | 55 | 27 | 
CN(C)C(=O)OC1=C(c2cccc3ccccc23)Oc2ccccc2[N+]2=C1CC=C2 | 44 | 48 | pIC50 (M109): 5.74; Weight (Mus musculus [1]): 20.8 g; pIC50 (LoVo): 5.04; pIC50 (NCI-H460): 5.77; pIC50 (HT-29): 5.72; pIC50 [2]: 5.15; PLT (Mus musculus [3]): 354 10E3/mm3; RBC (Mus musculus [3]): 9.45 10E6/mm3; WBC (Mus musculus [3]): 7.03 10^3/mm³
CC(=O)OC1=C(c2ccccc2)Oc2ccccc2[N+]2=C1CC=C2 | 0 | 0 | 
